OXTR agonist: agonists of human oxytocin receptor. actives 0.32% (n = 320,000). P30559. AID 2435. CHO-OTR cells, Fluo-8 calcium fluorescence; normalized: DMSO 0%, oxytocin 100%. activation, % at 3 µM;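 active = activation above the mean of all tested compounds plus 3 SD, cutoff set per screening run, cut at about 20% in these data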;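 note: peak over basal fluorescence ratio from a 100 s FLIPR kinetic read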
OX1R antag-1: blocks the human orexin 1 receptor; O43613; AID 434989; CHO/OX1R cells, Fluo-8 calcium fluorescence, orexin A; inhibition, % at 5 µM; actives 0.43% (n = 330,000);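 active = inhibition above its plate's threshold, mean inhibition of all tested compounds on the plate plus 3 SD, cut at about 37% in these data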
CHO parental Ca: counter-screen: ATP calcium response change in parental CHO cells; parental CHO-K1, ATP-induced calcium, Fluo-8 fluorescence; inhibition, % at 5.6 µM; actives 0.63% (n = 330,000); AID 463079;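 active = inhibition above that plate's mean sample inhibition plus 3 SD, cut at about 26% in these data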
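Assay system – parental CHO cells · Reagent – ATP stimulus · Detection – intracellular calcium via Fluo-8 no-wash fluorescent dye · Evaluation – percent inhibition of ATP-evoked calcium rise, normalized to controls · Controls – ATP wells versus no-ATP DMSO wells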
OX1R antag-2: OX1R (human) antagonism. O43613. OX1R-expressing cells, FRET antagonist read-out. inhibition, % at 6.6 µM. actives 1.8% (n = 330,000); in the data active = inhibition mostly above about 38%, no sharp cut-off; inactive = mostly below about 40%
OXTR potentiator: human OXTR potentiation; actives 0.061% (n = 320,000); P30559; activation, % at 3 µM; AID 2445; CHO-OTR cells, Fluo-8 calcium fluorescence, potentiator mode; 0% = oxytocin EC15, 100% = EC100;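 active = activation above that plate's cutoff, the mean activation of tested compounds plus 3 SD, cut at about 6.6% in these data, passing the limit was not always enough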
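Material: human OTR in CHO cells. Compound: 3.0 µM, one dose. Timing: compound 6 min at room temperature before oxytocin, 100 s read. Evaluation: % activation of max/min ratio relative to oxytocin controls. Replication: single well per compound, singlicate. Signal: Fluo-8 calcium dye fluorescence.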
V1R ag counter: V1a receptor agonism, counter-screen for OXTR agonists; actives 0.25% (n = 320,000); AID 2797; P37288; CHO-V1R cells, Fluo-8 calcium fluorescence, agonist mode; 0% DMSO, 100% 3 nM vasopressin; activation, % at 3 µM;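 active = activation above the mean activation of all tested compounds plus 3 SD, per screening run, cut at about 20% in these data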;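 note: signal is peak over basal fluorescence ratio across a 100 second FLIPR read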
Target sequence (P37288 whole entry, looked up): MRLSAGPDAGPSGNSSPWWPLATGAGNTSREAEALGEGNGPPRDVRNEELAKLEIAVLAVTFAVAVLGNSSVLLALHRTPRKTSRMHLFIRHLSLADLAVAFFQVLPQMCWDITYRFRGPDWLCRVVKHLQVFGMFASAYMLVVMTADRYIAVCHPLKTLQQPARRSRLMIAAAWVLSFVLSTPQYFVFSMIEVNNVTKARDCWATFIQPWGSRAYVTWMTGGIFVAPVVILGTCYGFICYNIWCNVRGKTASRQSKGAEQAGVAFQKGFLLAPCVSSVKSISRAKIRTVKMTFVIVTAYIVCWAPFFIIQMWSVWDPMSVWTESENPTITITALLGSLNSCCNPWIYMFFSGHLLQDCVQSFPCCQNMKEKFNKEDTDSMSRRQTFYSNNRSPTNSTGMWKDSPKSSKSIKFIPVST
Of the large screens only hits and unclear results are named; the others gave an inactive call; ! = not active in a repeat. The list is not random: actives were taken first. Their share in the collection is about 2.7%.

COc1ccccc1CN1CC(C(=O)NCCn2ccc(C)n2)CCC1=O (configuration not stated)	none
Cc1ccc(-n2nnnc2SCC(=O)NC(C(=O)O)(c2ccccc2)c2ccccc2)cc1C	OX1R antag-2 57
CCCCCCN1C=CC(=C2C(=O)c3ccccc3C2=O)C=C1	none
CCOC(=O)c1sc(NC(=O)c2ccc(C)o2)nc1C	OX1R antag-2 54
COc1ccc2cc3cc(C(=O)NCCN4CCN(Cc5ccccc5)CC4)oc3nc2c1	none
O=C(Nc1cc(-c2ccccc2)nn1C1CCCCC1)c1ccc(Cl)cc1	none
CC(Sc1nnc(COc2ccc(Cl)cc2)n1Cc1ccco1)C(=O)N1CCNC1=O (configuration not stated)	none
Cc1noc(C)c1NC(=O)N(C)C[C@H]1Oc2ccc(NS(=O)(=O)c3ccc(F)cc3)cc2C(=O)N([C@H](C)CO)C[C@@H]1C	none
CCOCCCNC1=C(Cl)C(=O)c2ccccc2C1=O	OX1R antag-2 71
Cc1ccc2nc3c(cc(C(=O)NC4CCCC4)c(=N)n3CCCn3ccnc3)c(=O)n2c1	OX1R antag-2 83.8
Cc1ccc(OCC(O)CN2C(=O)NC(C)(C)C2=O)cc1 (configuration not stated)	none
COc1ccc(CCNC(=O)c2ccccc2OCc2c(C)noc2C)cc1	none
CCC(=O)NC(C)c1cc(Cl)c2ccccc2c1O (configuration not stated)	none
N#CCCN1CCN(C2=NC(=O)/C(=C\c3cccs3)S2)CC1	OX1R antag-2 42
O=C1c2cccc3c(N4CCCCC4)ccc(c23)C(=O)N1c1ccccn1	OXTR agonist 41.7, OX1R antag-1 51.1, V1R ag counter 40.4
Cc1nnc(NC(=O)c2sc3nc(-c4cccs4)cc(C(F)(F)F)c3c2N)s1	OXTR agonist 98, OX1R antag-1 85, CHO parental Ca 42, V1R ag counter 44
CSc1cccc(NC(=O)CN(C)S(=O)(=O)c2ccc(C)cc2)c1	OX1R antag-1 51.2, OX1R antag-2 78.2
Cc1c(C(=O)OCC(=O)Nc2ccc(N3CCOCC3)cc2)oc2ccccc12	none
O=S(=O)(c1ccc(SCCOc2ccc(Cl)cc2)nc1)N1CCCC1	CHO parental Ca 30
Cn1ccsc1=NC(=O)c1ccc(=O)[nH]c1	none
CCCn1c(SCC(=O)N(CC)CC)nnc1-c1ccncc1	none
CC(=O)NC1=C(N(C)C2CCS(=O)(=O)C2)C(=O)c2ccccc2C1=O (configuration not stated)	OX1R antag-2 70
CCNS(=O)(=O)c1ccc(S(=O)(=O)N(Cc2ccccn2)C2CCCCC2)cc1	none
NC(=O)c1cc([N+](=O)[O-])c(Cl)cc1NCc1cccnc1	none
COc1ccc(-c2ccc3c(c2)S(=O)(=O)c2cccc(C(=O)NCCOc4ccccc4Cl)c2C3=O)cc1OC	none
COc1cc(Nc2ccc(C(=O)O)cc2[N+](=O)[O-])cc(OC)c1	OX1R antag-2 54
O=C1NC(=S)S/C1=C\c1coc2ccccc2c1=O	OX1R antag-2 64.4
COCCNC(=O)C1CCCN(S(=O)(=O)c2cccc3nsnc23)C1 (configuration not stated)	OX1R antag-2 48.0
O=C(NCCOc1ccccc1)C1CCC(=O)N(CCN2CCOCC2)C1 (configuration not stated)	none
CCn1c2ccccc2c2nnc(SCCCn3c(=O)[nH]c4ccccc43)nc21	OX1R antag-2 36
Cc1cccn2c(=O)c3cc(C(=O)NCC4CCCO4)c(=N)n(CCN4CCOCC4)c3nc12 (configuration not stated)	OX1R antag-2 162
COc1ccc(-c2cc(N)n(S(=O)(=O)Cc3ccccc3)n2)c(OC)c1	OX1R antag-2 60.7
CC(NC(=O)CCc1ccccc1)c1cc2c(cc1Cl)OCCO2 (configuration not stated)	none
COc1ccc(C(=O)NCC(=O)N2CCN(c3ncccn3)CC2)cc1OC	none
CC(=O)Nc1ccc(NC(=O)c2ccc(N(Cc3ccccc3C)S(C)(=O)=O)cc2)cc1	none
COc1cccc(C2CC(=O)C3=C(C2)Nc2ccccc2N(C(=O)CCC(=O)O)C3c2ccc(F)cc2)c1 (configuration not stated)	CHO parental Ca 99
COc1cccc(C(=O)C[n+]2cccc3cc(OC)ccc32)c1	OX1R antag-2 34
CC(=O)Nc1ccc(C(=O)CSc2nnnn2C2CCCC2)cc1	none
CCN(CC)c1nc(Nc2ccc([N+](=O)[O-])cc2)nc(N(CC)CC)n1	none
COc1ccc(N=Cc2sc(O)c3ccccc23)cc1	OXTR agonist 57.6, OX1R antag-1 66.6, CHO parental Ca 46.4, V1R ag counter 76.6
Cc1cc(C)cc(NS(=O)(=O)c2ccc3[nH]cc(C(=O)N4CCc5ccccc54)c(=O)c3c2)c1	none
CC(C)Cn1nc(C(=O)Nc2nnc(C3CC3)s2)c2ccccc2c1=O	none
CC1(c2ccc(OC(F)F)cc2)NC(=O)N(CC(=O)Nc2cccnc2Cl)C1=O (configuration not stated)	OXTR agonist 60, V1R ag counter 48
CC(C)(C)C(=O)/C(=C\c1ccc([N+](=O)[O-])cc1)n1cncn1	OX1R antag-2 101
CC(C)(C)c1cc[n+](-c2[nH]c(=O)sc2/C=N/NC(=O)c2ccccc2[O-])cc1	OX1R antag-2 56.5
O=C(OCCN1C(=O)c2cccc3c(N4CCOCC4)ccc(c23)C1=O)c1cccc(Cl)c1	OXTR agonist 23.3, V1R ag counter 22.5
CC1CCC(C(C)C)C(OC(=O)Cn2c(-c3ccccc3)[n+](C)c3ccccc32)C1 (configuration not stated)	CHO parental Ca 42!
O=C(CCOc1ccccc1)Nc1ccc(S(=O)(=O)Nc2ncccn2)cc1	none
CC(NC(=O)CN1C(=O)c2ccccc2C1=O)c1ccccc1 (configuration not stated)	none
CN(C)c1ccc2c(c1)Sc1cc(N(C)C)ccc1N2C(=O)c1ccccc1	CHO parental Ca 38
O=C1Nc2ccc(Br)cc2C12NNc1ccccc1O2 (configuration not stated)	OX1R antag-1 60.3, CHO parental Ca 78.2
CCn1cnc2cc(NC(=O)c3ccco3)ccc21	none
Cc1cc(/C=C2/SC(=S)N(c3cccc(Cl)c3)C2=O)c(C)n1-c1cccnc1	OX1R antag-1 53, CHO parental Ca 46, OX1R antag-2 71
Cc1cc2nc(N3CCN(C(=O)c4ccco4)CC3)sc2cc1C	none
O=C(N/N=C/c1cc2c(c([N+](=O)[O-])c1)OCO2)c1ccncc1	OX1R antag-2 54
CCOc1ccc(NS(=O)(=O)c2ccc(C(=O)N3CCCCCC3)cc2)cc1	none
CN1c2ccsc2C(O)=C(C(=S)Nc2ccc(F)c(Cl)c2)S1(=O)=O	OX1R antag-2 50

From PubChem BioAssay
